Laboratory results from ChEMBL document CHEMBL4007452, “Discovery of an Orally Selective Inhibitor of Signal Transducer and Activator of Transcription 3 Using Advanced Multiple Ligand Simultaneous Docking” (J Med Chem, 2017).
Activity calls are given as the source filed them. No cut-off for these calls is given here.

Key:
[1] = system: U2OS; assay: Antiproliferative activity against human U2OS cells after 24 hrs by MTT assay; format: functional, cell-based
How it was run: (§1)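 Cells were seeded at 3000 per well and incubated 24 h at 37 °C. Compounds were added in triplicate with 10% FBS: 0.1-10 or 0.1-20 µM for cancer lines, 3.125-400 µM for MCF-10A. Viability was read by MTT absorbance at 595 nm, with IC50 fitted from the curves. DMSO stocks were 20 mM.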

[2] = Antiproliferative activity against human UW288-1 cells after 24 hrs by MTT assay; format: functional, cell-based; settings: UW288-1, 24 h; how it was run: as §1
[3] = Antiproliferative activity against human UW426 cells after 24 hrs by MTT assay; format: functional, cell-based; settings: UW426, 24 h; how it was run: as §1
[4] = system: MDA-MB-231; assay: Antiproliferative activity against human MDA-MB-231 cells after 24 hrs by MTT assay; format: functional, cell-based; settings: MDA-MB-231, 24 h; how it was run: as §1
[5] = Antiproliferative activity against human BkPC-3 cells after 24 hrs by MTT assay; format: functional, cell-based; settings: BkPC-3, 24 h; how it was run: as §1
[6] = biological target: Epidermal growth factor receptor (Homo sapiens) (UniProt P00533); assay: Inhibition of EGFR in human MDA-MB-231 cells assessed as reduction in p-Akt level at 2.5 to 5 uM after 12 hrs by immunoblot analysis; format: cell-based
Sequence of Epidermal growth factor receptor (Homo sapiens) (P00533 whole entry): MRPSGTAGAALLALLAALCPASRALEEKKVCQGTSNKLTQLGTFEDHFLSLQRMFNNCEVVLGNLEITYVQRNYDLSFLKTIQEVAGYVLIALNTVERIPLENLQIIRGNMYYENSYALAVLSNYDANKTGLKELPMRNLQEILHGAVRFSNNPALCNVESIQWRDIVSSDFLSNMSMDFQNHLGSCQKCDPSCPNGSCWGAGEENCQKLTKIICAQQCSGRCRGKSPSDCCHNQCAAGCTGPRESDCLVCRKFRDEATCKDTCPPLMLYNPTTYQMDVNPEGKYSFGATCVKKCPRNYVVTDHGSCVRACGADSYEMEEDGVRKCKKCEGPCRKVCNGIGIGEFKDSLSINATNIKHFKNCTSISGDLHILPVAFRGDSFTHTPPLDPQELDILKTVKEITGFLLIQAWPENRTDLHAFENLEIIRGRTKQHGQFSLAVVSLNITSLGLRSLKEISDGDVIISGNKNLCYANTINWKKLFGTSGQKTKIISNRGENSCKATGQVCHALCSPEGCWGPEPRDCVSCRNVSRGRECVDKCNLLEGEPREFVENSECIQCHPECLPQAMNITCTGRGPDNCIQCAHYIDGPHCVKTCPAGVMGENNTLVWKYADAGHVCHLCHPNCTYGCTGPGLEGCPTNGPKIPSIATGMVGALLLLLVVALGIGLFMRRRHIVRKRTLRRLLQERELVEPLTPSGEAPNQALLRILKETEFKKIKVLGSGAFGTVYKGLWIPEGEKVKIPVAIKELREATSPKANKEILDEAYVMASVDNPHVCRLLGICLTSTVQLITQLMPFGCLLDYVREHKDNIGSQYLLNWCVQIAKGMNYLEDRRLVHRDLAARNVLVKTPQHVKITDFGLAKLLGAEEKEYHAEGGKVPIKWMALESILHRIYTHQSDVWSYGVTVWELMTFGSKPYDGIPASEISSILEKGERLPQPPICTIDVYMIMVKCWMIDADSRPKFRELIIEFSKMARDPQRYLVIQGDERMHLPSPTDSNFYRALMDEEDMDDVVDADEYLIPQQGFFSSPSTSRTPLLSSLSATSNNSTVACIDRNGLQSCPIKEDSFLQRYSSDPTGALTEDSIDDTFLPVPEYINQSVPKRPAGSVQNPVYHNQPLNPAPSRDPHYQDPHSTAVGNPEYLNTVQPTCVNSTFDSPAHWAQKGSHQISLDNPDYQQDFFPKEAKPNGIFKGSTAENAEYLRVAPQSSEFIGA
How it was run: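 MDA-MB-231 cells at 60–80% confluence were treated 12 h with 10% FBS at 2.5-10 µM or 2.5-5 µM, against a DMSO control. Whole-cell lysates were immunoblotted, with bands quantified as percent of control.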

[7] = system: Rattus norvegicus; assay: Apparent volume of distribution in Sprague-Dawley rat plasma at 10 mg/kg, po measured after 24 hrs by UPLC analysis; format: ADME, organism-based; settings: in vivo
How it was run: (§2)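 Rat plasma sampled from 2 min to 24 h after a single i.v. (1 mg/kg) or p.o. (10 mg/kg) dose. Parameters were derived from the concentration-time profiles. The bioanalytical method was validated to FDA guidelines for selectivity, linearity, LLOQ, accuracy, precision, recovery, matrix effect and stability.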

[8] = system: Rattus norvegicus; assay: AUMC (0 to t) in Sprague-Dawley rat plasma at 10 mg/kg, po measured after 24 hrs by UPLC analysis; format: ADME, organism-based; settings: in vivo; how it was run: as §2
[9] = system: Mus musculus; assay: Toxicity in BALB/c nude mouse xenografted with human MDA-MB-231 cells assessed as spleen damage at 40 mg/kg, po qd administered for 32 days by H&E staining based light microscopy; format: organism-based; settings: in vivo, 768 h
How it was run: (§3)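 6-week-old female athymic SPF BALB/c nude mice received 5 x 10^6 MDA-MB-231 cells s.c. in the flank. Oral treatment began once tumors reached about 100 mm3, with 8 mice per group and a saline vehicle control. […] Treatment lasted 32 days. Heart, liver, spleen, lung and kidney were fixed 48 h in 10% neutral-buffered formaldehyde, paraffin-embedded, cut at 5 µm, H&E-stained and examined by light microscopy.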

[10] = Initial plasma concentration in Sprague-Dawley rat at 1 mg/kg, iv measured after 24 hrs by UPLC analysis; format: ADME, organism-based; how it was run: as §2
[11] = AUC (0 to t) in Sprague-Dawley rat plasma at 1 mg/kg, iv measured after 24 hrs by UPLC analysis; format: ADME, organism-based; parameters: dose 1 mg/kg, time < 24 hr, route intravenous; how it was run: as §2
[12] = system: Rattus norvegicus; assay: AUMC (0 to infinity) in Sprague-Dawley rat plasma at 10 mg/kg, po measured after 24 hrs by UPLC analysis; format: ADME, organism-based; settings: in vivo; how it was run: as §2
[13] = system: Rattus norvegicus; assay: AUMC (0 to infinity) in Sprague-Dawley rat plasma at 1 mg/kg, iv measured after 24 hrs by UPLC analysis; format: ADME, organism-based; settings: in vivo; how it was run: as §2
[14] = system: Mus musculus; assay: Toxicity in BALB/c nude mouse xenografted with human MDA-MB-231 cells assessed as reduction in body weight at 40 mg/kg, po administered for 32 days; format: organism-based; settings: in vivo, 768 h
How it was run: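 MDA-MB-231 cells (5 x 10^6) were implanted s.c. in the flank of 6-week-old female athymic BALB/c nude mice. Oral dosing started at a tumor volume of about 100 mm3, with 8 mice per group and a saline vehicle control. […] Body weight was tracked over the 32-day treatment.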

[15] = system: Rattus norvegicus; assay: AUMC (0 to t) in Sprague-Dawley rat plasma at 1 mg/kg, iv measured after 24 hrs by UPLC analysis; format: ADME, organism-based; settings: in vivo; how it was run: as §2
[16] = system: Mus musculus; assay: Toxicity in BALB/c nude mouse xenografted with human MDA-MB-231 cells assessed as kidney damage at 40 mg/kg, po qd administered for 32 days by H&E staining based light microscopy; format: organism-based; settings: in vivo, 768 h; how it was run: as §3
[17] = MRT (0 to t) in Sprague-Dawley rat plasma at 1 mg/kg, iv measured after 24 hrs by UPLC analysis; format: ADME, organism-based; how it was run: as §2
[18] = system: Mus musculus; assay: Toxicity in BALB/c nude mouse xenografted with human MDA-MB-231 cells assessed as liver damage at 40 mg/kg, po qd administered for 32 days by H&E staining based light microscopy; format: organism-based; settings: in vivo, 768 h; how it was run: as §3
[19] = system: MDA-MB-231; assay: Anticancer activity against human MDA-MB-231 cells xenografted in BALB/c nude mouse assessed as reduction in tumor volume at 40 mg/kg, po qd; format: functional, organism-based
How it was run: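 Female athymic BALB/c nude mice, 6 weeks old, bearing s.c. flank MDA-MB-231 xenografts (5 x 10^6 cells). Dosing began at about 100 mm3 tumor volume; 8 mice per group, one tumor each. Drug was given orally in saline, with a saline vehicle control, for 32 days. Caliper L and W measured every other day; volume = 0.5236×L×W².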

[20] = Cmax in Sprague-Dawley rat plasma at 10 mg/kg, po measured after 24 hrs by UPLC analysis; format: ADME, organism-based; parameters: dose 10 mg/kg, route oral; how it was run: as §2
[21] = Cmax in Sprague-Dawley rat plasma at 1 mg/kg, iv measured after 24 hrs by UPLC analysis; format: ADME, organism-based; parameters: dose 1 mg/kg, route intravenous; how it was run: as §2
[22] = Apparent volume of distribution in Sprague-Dawley rat plasma at 1 mg/kg, iv measured after 24 hrs by UPLC analysis; format: ADME, organism-based; settings: read-out: Vz; how it was run: as §2
[23] = AUC (0 to infinity) in Sprague-Dawley rat plasma at 1 mg/kg, iv measured after 24 hrs by UPLC analysis; format: ADME, organism-based; parameters: dose 1 mg/kg, time infinity, route intravenous; how it was run: as §2
[24] = Tmax in Sprague-Dawley rat plasma at 1 mg/kg, iv measured after 24 hrs by UPLC analysis; format: ADME, organism-based
How it was run: (§4)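 Rats dosed i.v. or p.o. Plasma concentrations followed from 2 min to 24 h after dosing. The bioanalytical method was validated to FDA guidelines for selectivity, linearity, LLOQ, accuracy, precision, recovery, matrix effect and stability.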

[25] = Oral bioavailability in Sprague-Dawley rat at 10 mg/kg measured after 24 hrs by UPLC analysis; format: ADME, organism-based; settings: in vivo
[26] = AUC (0 to t) in Sprague-Dawley rat plasma at 10 mg/kg, po measured after 24 hrs by UPLC analysis; format: ADME, organism-based; parameters: time < 24 hr, dose 10 mg/kg, route oral; how it was run: as §2
[27] = Tmax in Sprague-Dawley rat plasma at 10 mg/kg, po measured after 24 hrs by UPLC analysis; format: ADME, organism-based; how it was run: as §4
[28] = system: Mus musculus; assay: Toxicity in BALB/c nude mouse xenografted with human MDA-MB-231 cells assessed as lung damage at 40 mg/kg, po qd administered for 32 days by H&E staining based light microscopy; format: organism-based; settings: in vivo, 768 h; how it was run: as §3
[29] = system: Mus musculus; assay: Toxicity in BALB/c nude mouse xenografted with human MDA-MB-231 cells assessed as heart damage at 40 mg/kg, po qd administered for 32 days by H&E staining based light microscopy; format: organism-based; settings: in vivo, 768 h; how it was run: as §3
[30] = Terminal half life in Sprague-Dawley rat plasma at 10 mg/kg, po measured after 24 hrs by UPLC analysis; format: ADME, organism-based; settings: read-out: beta t1/2 (converted); how it was run: as §4
[31] = Terminal half life in Sprague-Dawley rat plasma at 1 mg/kg, iv measured after 24 hrs by UPLC analysis; format: ADME, organism-based; settings: read-out: beta t1/2 (converted); how it was run: as §4
[32] = MRT (0 to infinity) in Sprague-Dawley rat plasma at 10 mg/kg, po measured after 24 hrs by UPLC analysis; format: ADME, organism-based; how it was run: as §2
[33] = AUC (0 to infinity) in Sprague-Dawley rat plasma at 10 mg/kg, po measured after 24 hrs by UPLC analysis; format: ADME, organism-based; parameters: dose 10 mg/kg, route oral, time infinity; how it was run: as §2
[34] = MRT (0 to infinity) in Sprague-Dawley rat plasma at 1 mg/kg, iv measured after 24 hrs by UPLC analysis; format: ADME, organism-based; how it was run: as §2
[35] = MRT (0 to t) in Sprague-Dawley rat plasma at 10 mg/kg, po measured after 24 hrs by UPLC analysis; format: ADME, organism-based; how it was run: as §2
[36] = system: Mus musculus; assay: Toxicity in BALB/c nude mouse xenografted with […] S180 cells assessed as reduction in liver size at 1 mg/kg, ip after 21 days; format: organism-based; settings: in vivo, 504 h
[37] = system: Mus musculus; assay: Toxicity in BALB/c nude mouse xenografted with […] S180 cells assessed as reduction in kidney size at 1 mg/kg, ip after 21 days; format: organism-based; settings: in vivo, 504 h
[38] = system: Mus musculus; assay: Toxicity in BALB/c nude mouse xenografted with […] S180 cells assessed as reduction in spleen size at 1 mg/kg, ip after 21 days; format: organism-based; settings: in vivo, 504 h
[39] = system: Mus musculus; assay: Toxicity in BALB/c nude mouse xenografted with […] S180 cells assessed as body weight loss at 1 mg/kg, ip after 13 days relative to vehicle control; format: organism-based; settings: in vivo, 312 h
[40] = system: CCRF S-180; assay: Anticancer activity against […] cells xenografted in BALB/c nude mouse assessed as reduction in tumor weight at 1 mg/kg, ip measured after 21 days relative to vehicle control; format: functional; parameters: scale not given: the % may be the effect or the level left
How it was run: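 Male mice, 4 weeks old, given s.c. flank S180 mouse sarcoma cells (3 x 10^6). From day 2, 10 mice per group received saline vehicle, oral drug at 5 mg/kg, or i.p. drug at 1 mg/kg, each dissolved in saline. Therapy ran 21 days; tumor weight and body weight were recorded.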

CN(CC(=O)N(Cc1ccc(C2CCCCC2)cc1)c1ccc(C(=O)O)c(O)c1)S(=O)(=O)c1c(F)c(F)c(F)c(F)c1F
IC50 [1]: 8.3 µM
IC50 [2]: 9.8 µM
IC50 [3]: 10.2 µM
IC50 [4]: 6.8 µM
IC50 [5]: 6.9 µM
inhibition [6]: Active

COc1cc2ncnc(Nc3ccc(F)c(Cl)c3)c2cc1OCCCN1CCOCC1 [GEFITINIB]
Vz [7]: 13.2387 L/kg
AUMCt [8]: 5649.7 hr2.ng/ml
Activity [9]: Non-Toxic
C0 at 24 h [10]: 715 ng/mL
AUC(0-t) at 24 h [11]: 491 ng·h/mL
AUMC [12]: 5903.9 hr2.ng/ml
AUMC [13]: 1261.5 hr2.ng/ml
Activity [14]: Non-Toxic
AUMCt [15]: 1098 hr2.ng/ml
Activity [16]: Non-Toxic
MRT last at 24 h [17]: 2.12 h
Activity [18]: Non-Toxic
Activity [19]: Active
Cmax [20]: 1200 ng/mL
Cmax [21]: 621 ng/mL
Vd [22]: 6.68 L/kg
AUC(0-inf) [23]: 501 ng·h/mL
Tmax [24]: 1.98 min
bioavailability [25]: 47.4%
AUC(0-t) at 24 h [26]: 2360 ng·h/mL
Tmax [27]: 1 h
Activity [28]: Non-Toxic
Activity [29]: Non-Toxic
half-life [30]: 2.17 h
half-life [31]: 2.39 h
MRT inf [32]: 2.49 h
AUC(0-inf) [33]: 2370 ng·h/mL
MRT inf [34]: 2.4 h
MRT last at 24 h [35]: 2.4 h

COc1cccc2c1C(=O)c1c(O)c3c(c(O)c1C2=O)C[C@@](O)(C(=O)CO)C[C@@H]3O[C@H]1C[C@H](N)[C@H](O)[C@H](C)O1 [DOXORUBICIN]
Activity [36]: Toxic
Activity [37]: Toxic
Activity [38]: Toxic
Activity [39]: 21.01%
Activity [40]: 52.23%
